Reference: EPA's CvTdb concentration-time database

Assays:
[1] = system: Mouse; test: concentration in plasma after dosing; conditions: dosed: 2,4-Dichlorophenoxyacetic acid, 1.0 mg/kg, oral, Male, B6C3F1
[2] = system: Hamster; test: concentration in plasma after dosing; conditions: dosed: 2,4-Dichlorophenoxyacetic acid, 2.0 mg/kg, oral, Male, Syrian Golden
Procedure, shortened: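 Sampling and analytical methods are those of each source and frequently went unreported. The concentration-versus-time and amount-versus-time points were compiled from published in vivo toxicokinetic studies and two structured collections. Most were digitised from plot screenshots with WebPlotDigitizer, with others copied from tables, in the reported units.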

[3] = system: Rat; test: concentration in plasma after dosing; conditions: 6 h; dosed: 2-Hydroxy-4-methoxybenzophenone; 500 mg/kg; oral; Male; F344
[4] = system: Mouse; test: concentration in plasma after dosing; conditions: 2 h; dosed: 2-Hydroxy-4-methoxybenzophenone; 50 mg/kg; iv; Female; B6C3F1
[5] = system: Mouse; test: concentration in plasma after dosing; conditions: 2 h; dosed: 2-Hydroxy-4-methoxybenzophenone; 500 mg/kg; oral; Male; B6C3F1
[6] = system: Mouse; test: concentration in plasma after dosing; conditions: 2 h; dosed: 2-Hydroxy-4-methoxybenzophenone; 50 mg/kg; iv; Male; B6C3F1
[7] = system: Mouse; test: concentration in plasma after dosing; conditions: 3 h; dosed: 2-Hydroxy-4-methoxybenzophenone; 50 mg/kg; iv; Male; B6C3F1
[8] = system: Mouse; test: concentration in plasma after dosing; conditions: 2.5 min; dosed: 2-Hydroxy-4-methoxybenzophenone; 250 mg/kg; oral; Female; B6C3F1
[9] = system: Rat; test: concentration in plasma after dosing; conditions: dosed: 2-Hydroxy-4-methoxybenzophenone, 250 mg/kg, oral, Male, F344
[10] = system: Rat; test: concentration in plasma after dosing; conditions: dosed: Methyleugenol, 37 mg/kg, oral, Male, F344/N
[11] = system: Rat; test: concentration in plasma after dosing; conditions: 20 min; dosed: Methyleugenol; 37 mg/kg; oral; Male; F344/N
[12] = system: Rat; test: concentration in plasma after dosing; conditions: dosed: Methyleugenol, 37 mg/kg, oral, Male, F344/N; remark: listed apart in the source
[13] = system: Rat; test: concentration in brain after dosing; conditions: 192 h; dosed: Perfluorohexane-1-sulphonic acid – potassium salt; 16 mg/kg; oral; Female; F344
[14] = system: Rat; test: concentration in brain after dosing; conditions: 24 h; dosed: Perfluorohexane-1-sulphonic acid – potassium salt; 16 mg/kg; oral; Female; Harlan Sprague Dawley
[15] = system: Rat; test: concentration in kidney after dosing; conditions: 1200 h; dosed: Perfluorohexane-1-sulphonic acid – potassium salt; 16 mg/kg; oral; Male; Harlan Sprague Dawley
[16] = system: Rat; test: concentration in brain after dosing; conditions: 6 h; dosed: Perfluorohexane-1-sulphonic acid – potassium salt; 16 mg/kg; oral; Female; F344
[17] = system: Rat; test: concentration in kidney after dosing; conditions: 528 h; dosed: Perfluorohexane-1-sulphonic acid – potassium salt; 16 mg/kg; oral; Female; F344
[18] = system: Rat; test: concentration in plasma after dosing; conditions: 12 h; dosed: Primidone; 80 mg/kg; oral; Female; F344
[19] = system: Rat; test: concentration in plasma after dosing; conditions: 18 h; dosed: Primidone; 80 mg/kg; oral; Female; F344
[20] = system: Rat; test: concentration in plasma after dosing; conditions: 0.25 h; dosed: Primidone; 30 mg/kg; oral; Male; F344
[21] = system: Rat; test: concentration in plasma after dosing; conditions: 6 h; dosed: Primidone; 80 mg/kg; oral; Male; F344
[22] = system: Rat; test: concentration in plasma after dosing; conditions: 9 h; dosed: Primidone; 130 mg/kg; oral; Female; F344
[23] = system: Rat; test: concentration in plasma after dosing; conditions: 2 h; dosed: Pyridine; 10 mg/kg; iv; Male; F344
[24] = system: Rat; test: concentration in plasma after dosing; conditions: 0.25 h; dosed: Pyridine; 10 mg/kg; iv; Male; F344
[25] = system: Rat; test: concentration in plasma after dosing; conditions: 40 h; dosed: Pyridine; 100 mg/kg; oral; Male; F344
[26] = system: Rat; test: concentration in plasma after dosing; conditions: 3 h; dosed: alpha-Thujone; 25 mg/kg; oral; Male; Harlan Sprague Dawley
[27] = system: Rat; test: concentration in plasma after dosing; conditions: 5 min; dosed: alpha-Thujone; 50 mg/kg; oral; Female; Harlan Sprague Dawley
[28] = system: Rat; test: concentration in plasma after dosing; conditions: 5 min; dosed: alpha-Thujone; 25 mg/kg; oral; Male; Harlan Sprague Dawley
[29] = system: Rat; test: concentration in plasma after dosing; conditions: 3 h; dosed: alpha-Thujone; 50 mg/kg; oral; Male; Harlan Sprague Dawley
[30] = system: Rat; test: concentration in plasma after dosing; conditions: 6 h; dosed: alpha-Thujone; 25 mg/kg; oral; Male; Harlan Sprague Dawley
[31] = system: Rat; test: concentration in brain after dosing; conditions: 0.5 h; dosed: alpha-Thujone; 25 mg/kg; oral; Male; Harlan Sprague Dawley
[32] = system: Rat; test: concentration in brain after dosing; conditions: 2 h; dosed: 76231-76-0; 3.0 mg/kg; iv; Female; F344
[33] = system: Rat; test: concentration in plasma after dosing; conditions: 5 min; dosed: alpha-Thujone; 50 mg/kg; oral; Female; Harlan Sprague Dawley; remark: listed apart in the source
[34] = system: Rat; test: concentration in brain after dosing; conditions: 2 min; dosed: alpha-Thujone; 25 mg/kg; oral; Female; Harlan Sprague Dawley

O=C(O)COc1ccc(Cl)cc1Cl [2,4-Dichlorophenoxyacetic acid]
concentration in plasma [ng/mL]
Conditions | 0.25 h | 0.5 h | 1 h | 2 h | 2.5 min | 3 h | 5 min | 6 h | 8 h | 10 min
[1] | 3930 | 3060 | – | 1790 | – | 990 | 3890 | 324 | 161 | 4270
[2] | 6170 | – | 492 | 1870 | 146 | – | 4920 | – | – | 1970

O=C(c1ccccc1)c1ccc(O)cc1O [2,4-Dihydroxybenzophenone]
Conditions | concentration in plasma [ng/mL]
[3] | 245
[4] | 39.7
[5] | 318
[6] | 217
[7] | 202
[8] | 53.1

[9]
Conditions | concentration in plasma [ng/mL]
3 h | 71.8
10 min | 40.9

C=CCc1ccc(OC)c(OC)c1 [Methyleugenol]
concentration in plasma [ng/mL]
Conditions | 1.5 h | 5 min | 6 h
[10] | – | 670 | 11.6
[12] | 23.6 | – | 8

Conditions | concentration in plasma [ng/mL]
[11] | 246

O=S(=O)([O-])C(F)(F)C(F)(F)C(F)(F)C(F)(F)C(F)(F)C(F)(F)F.[K+] [Perfluorohexane-1-sulphonic acid – potassium salt]
Conditions | concentration in brain [ng/g] | concentration in kidney [ng/g]
[13] | 929 | –
[14] | 743 | –
[15] | – | 4040
[16] | 1520 | –
[17] | – | 10000

CCC1(c2ccccc2)C(=O)NCNC1=O [Primidone]
Conditions | concentration in plasma [ng/mL]
[18] | 15800
[19] | 1600
[20] | 6800
[21] | 13000
[22] | 52500

c1ccncc1 [Pyridine]
Conditions | concentration in plasma [ng/mL]
[23] | 1320
[24] | 4510
[25] | 18400

CC(C)[C@]12CC(=O)[C@H](C)[C@H]1C2 [alpha-Thujone]
Conditions | concentration in brain [ng/g] | concentration in plasma [ng/mL]
[26] | – | 113
[27] | – | 343
[28] | – | 570
[29] | – | 357
[30] | – | 83.5
[31] | 883 | –
[32] | 19.3 | –
[33] | – | 201
[34] | 36.5 | –
